Where a SMILES comes first, the peptide text is derived from it. Bridges are numbered along the chain shown (N, C = ends). [ ]: non-standard residue; d: D form. The star is where a group is joined. Pen = CC(C)(S)[C@H](N)C(=O)O; Acm = CC(=O)NC*
Test system: not listed separately
Assay: Percent inhibition of CD58 and CD2 interaction in caco-2 and Jurkat cell adhesion assay at 90 uM
Assay type: functional
Conditions: Homo sapiens
In short: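 Confluent Caco-2 monolayers (passages 50–60, human CD58) preincubated with peptide in MEM-α at 37 °C for 30 min. Jurkat cells (CD2), loaded with 2 μM BCECF at 37 °C for 1 h, then added at 1×10^6 cells/well for 45 min at 37 °C. Nonadherent cells washed off with PBS; bound cells lysed in 2% Triton X-100/0.2 N NaOH. Background-corrected fluorescence read; percent inhibition; mean of three experiments.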

Going from `CC[C@H](C)[C@@H]1NC(=O)[C@@H](N)C(C)(C)SSC[C@@H](C(=O)O)NC(=O)[C@H](CC(C)C)NC(=O)[C@H](C(C)C)NC(=O)[C@H](CC(N)=O)NC(=O)[C@H](CCCCN)NC(=O)CNC(=O)[C@H](CCCCN)NC(=O)[C@H]([C@@H](C)O)NC(=O)[C@H](CC(=O)O)NC(=O)[C@H](Cc2ccc(O)cc2)NC1=O` to `C[C@@H](O)[C@@H]1NC(=O)[C@@H](CC(=O)O)NC(=O)[C@H](Cc2ccc(O)cc2)NC(=O)[C@@H](CCCCN)NC(=O)CNC(=O)[C@@H](CCCCN)NC1=O`, the inhibition at 90 µM falls from 50% to 20%.

H-SIYDTKGKNVLE-NH2 and `NCCCC[C@@H]1NC(=O)[C@@H](CCC(=O)O)NC(=O)[C@H](CCCCN)NC(=O)[C@@H](CCCN=C(N)N)NC(=O)[C@H](Cc2ccccc2)NC(=O)[C@@H](CCC(=O)O)NC1=O` are the same in inhibition at 90 µM: 25% for the first, 25% for the second.

Compared with `CC(=O)NCSC[C@H](NC(=O)[C@H](Cc1ccccc1)NC(=O)[C@@H](NC(=O)[C@H](CCC(=O)O)NC(=O)[C@H](CCCCN)NC(=O)[C@H](CCC(=O)O)NC(=O)[C@H](CCCCN)NC(=O)[C@H](CCCN=C(N)N)NC(=O)[C@H](Cc1ccccc1)NC(=O)[C@H](CCC(N)=O)NC(=O)[C@H](C)NC(=O)[C@@H](N)C(C)(C)SCNC(C)=O)[C@@H](C)O)C(=O)O` (H-[Pen](Acm)AQFRKEKETFC(Acm)-OH), `C[C@@H]1NC(=O)[C@@H](N)C(C)(C)SSC[C@@H](C(=O)O)NC(=O)[C@H](Cc2ccccc2)NC(=O)[C@H]([C@@H](C)O)NC(=O)[C@H](CCC(=O)O)NC(=O)[C@H](CCCCN)NC(=O)[C@H](CCC(=O)O)NC(=O)[C@H](CCCCN)NC(=O)[C@H](CCCN=C(N)N)NC(=O)[C@H](Cc2ccccc2)NC(=O)[C@H](CCC(N)=O)NC1=O` (H-[Pen]AQFRKEKETFC-OH; disulfide 1-12) is higher in inhibition at 90 µM: 25% for the first, 50% for the second.

Biological target: T1, Lymphocyte function-associated antigen 3 (Homo sapiens) (UniProt P19256)
T1 sequence (whole entry): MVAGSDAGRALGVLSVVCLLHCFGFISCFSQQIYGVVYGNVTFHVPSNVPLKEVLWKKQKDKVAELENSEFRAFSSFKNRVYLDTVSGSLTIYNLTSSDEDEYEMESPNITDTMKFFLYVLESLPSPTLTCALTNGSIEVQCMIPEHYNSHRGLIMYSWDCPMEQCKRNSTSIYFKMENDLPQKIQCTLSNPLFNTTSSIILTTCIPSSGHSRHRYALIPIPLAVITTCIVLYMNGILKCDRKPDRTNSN
Assay: Percent inhibition of E-rossette formation in sheep red blood cells at 200 uM on incubation with T-cells; range 5-15%
Assay type: functional, cell-based
Conditions: Ovis aries
In short: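 Sheep RBCs treated with AET at 37 °C for 15 min, used as 0.5% suspension. Peptide serially diluted in PBS, incubated with the SRBCs at 37 °C for 30 min, then Jurkat cells (2×10^6 cells/mL) added for 15 min. Cells pelleted and held at 4 °C for 1 h. Rosettes counted by hemocytometer on at least 200 cells; percent inhibition; mean of three independent experiments.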

Work on H-SIYDTKGKNVLE-NH2 yielded an inhibition of 15%.

Source: ChEMBL document CHEMBL1141102, “Structure-activity studies of peptides from the "hot-spot" region of human CD2 protein: development of peptides for immunomodulation” (2005)
